Source: ChEMBL document CHEMBL1136978, “Aryl urea derivatives of spiropiperidines as NPY Y5 receptor antagonists” (Bioorg Med Chem Lett, 2009)

test system: not listed separately; assay: Oral bioavailability in rat at 3 mg/kg, iv and 10 mg/kg, po; type: ADME, organism-based; details: in vivo

SMILES	bioavailability [%]
O=C1NC2(CCN(C(=O)Nc3cnc(-c4ccccc4)cn3)CC2)c2ccccc21	8
O=C1OC2(CCN(C(=O)Nc3cnc(-c4ccccc4)cn3)CC2)c2ccccc21	49
O=C1Cc2ccccc2C2(CCN(C(=O)Nc3cnc(-c4ccccc4)cn3)CC2)N1	3

test system: not listed separately; assay: Plasma concentration in rat at 10 mg/kg, po after 2 hrs; type: ADME, organism-based; set-up: dose 10 mg/kg, route oral; details: not given
Method in brief: (§1)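 Single oral dose of 10 mg/kg to rats (n = 3). Plasma (µM), brain (nmol/g tissue) and CSF (µM) levels taken at 2 h post-dose.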

SMILES	concentration at 2 h [nM]
O=C1OC2(CCN(C(=O)Nc3ncc(-c4ccccc4)cn3)CC2)c2ccccc21	3860
O=C1OC2(CCN(C(=O)Nc3cc(-c4ccc(Cl)cc4)no3)CC2)c2ccccc21	1420
O=C1NC2(CCN(C(=O)Nc3cnc(-c4ccccc4)cn3)CC2)c2ccccc21	360
O=C1OC2(CCN(C(=O)Nc3cnc(-c4ccccc4)cn3)CC2)c2ccccc21	2980

test system: Brain; assay: Drug level in rat brain at 10 mg/kg, po after 2 hrs measured per gram of tissue; type: ADME, organism-based; set-up: dose 10 mg/kg, route oral; details: in vivo; method in brief: as §1

SMILES	Drug uptake [nmol/g]
O=C1OC2(CCN(C(=O)Nc3ncc(-c4ccccc4)cn3)CC2)c2ccccc21	0.26
O=C1OC2(CCN(C(=O)Nc3cc(-c4ccc(Cl)cc4)no3)CC2)c2ccccc21	1.09
O=C1NC2(CCN(C(=O)Nc3cnc(-c4ccccc4)cn3)CC2)c2ccccc21	0.029
O=C1OC2(CCN(C(=O)Nc3cnc(-c4ccccc4)cn3)CC2)c2ccccc21	2.92

test system: not listed separately; assay: Drug level in rat cerebrospinal fluid at 10 mg/kg, po after 2 hrs; type: ADME, organism-based; set-up: dose 10 mg/kg, route oral; details: read-out: Drug uptake; method in brief: as §1

SMILES	concentration at 2 h [nM]
O=C1OC2(CCN(C(=O)Nc3ncc(-c4ccccc4)cn3)CC2)c2ccccc21	130
O=C1OC2(CCN(C(=O)Nc3cc(-c4ccc(Cl)cc4)no3)CC2)c2ccccc21	< 10
O=C1OC2(CCN(C(=O)Nc3cnc(-c4ccccc4)cn3)CC2)c2ccccc21	100
